≈ marks a conversion by molar mass, not a printed value.
Test system: Mycobacterium tuberculosis
Assay: Antimycobacterial against multidrug resistant Mycobacterium tuberculosis by agar dilution method
Type: functional
Method in brief: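 Strain was an MDR-TB clinical isolate resistant to isoniazid and rifampicin, among other drugs. MIC read by agar dilution, run in triplicate.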

CC[C@@H](CO)NCCN[C@@H](CC)CO [ETHAMBUTOL]
MIC: 61.2 µM (≈ 12.5 µg/mL)

CN1CCC(=O)[C@]2(C1)[C@@H](c1ccc(Cl)cc1Cl)CN(C)[C@@]21C(=O)Nc2ccccc21
MIC: 0.88 µM (≈ 0.391 µg/mL)

CN1CCC(=O)[C@]2(C1)[C@@H](c1ccccc1Cl)[C@@H]1CCCN1[C@@]21C(=O)Nc2ccccc21
MIC: 3.58 µM (≈ 1.56 µg/mL)

CN1CCC(=O)[C@]2(C1)[C@@H](c1ccc(Cl)cc1Cl)[C@@H]1CCCN1[C@@]21C(=O)Nc2ccccc21
MIC: 1.66 µM (≈ 0.781 µg/mL)

NNC(=O)c1ccncc1 [ISONIAZID]
MIC: 11.4 µM (≈ 1.56 µg/mL)

NC(=O)c1cnccn1 [PYRAZINAMIDE]
MIC: 406 µM (≈ 50 µg/mL)

Source: ChEMBL document CHEMBL1153639, “A facile synthesis and antimycobacterial evaluation of novel spiro-pyrido-pyrrolizines and pyrrolidines” (2009)
